# Measured values from ChEMBL document CHEMBL4725389, “Novel Blocker of Onco SK3 Channels Derived from Scorpion Toxin Tamapin and Active against Migration of Cancer Cells” (ACS Med Chem Lett, 2020).
# The source made the active and inactive calls. The calls are words filed in the database; no cut-off is given here. Positions of bridges follow the written chain, without caps; N, C: chain ends. Residues, ends and D or L forms follow the SMILES beside them.
# Legend:
# [1] = target: Small conductance calcium-activated potassium channel protein 2 (Rattus norvegicus, UniProt P70604); assay: Inhibition of recombinant rat SK2 expressed in HEK293 cells assessed as […] at membrane potential -120 mV for 50 ms followed by 400 ms voltage ramp to 60 mV by whole cell patch clamp method; type: cell-based
# [2] = target: T1, Small conductance calcium-activated potassium channel protein 3 (Homo sapiens, UniProt Q9UGI6); assay: Inhibition of recombinant human SK3 expressed in HEK293T cells assessed as […] at membrane potential -120 mV for 50 ms followed by 400 ms voltage ramp to 60 mV by whole cell patch clamp method; type: cell-based, HEK-293T
# [3] = target: Small conductance calcium-activated potassium channel protein 2 (Rattus norvegicus) (UniProt P70604); assay: Inhibition of recombinant rat SK2 expressed in HEK293 cells at 10 nM and holding potential at 0 mV and ramp voltage from -100 to 100 mV by whole cell patch clamp method relative to control; type: cell-based
# [4] = target: T1, Small conductance calcium-activated potassium channel protein 3; assay: Inhibition of recombinant human SK3 expressed in HEK293T cells at 10 nM and holding potential at 0 mV and ramp voltage from -100 to 100 mV by whole cell patch clamp method relative to control; type: cell-based; conditions: HEK-293T
# [5] = target: T1, Small conductance calcium-activated potassium channel protein 3; assay: Inhibition of recombinant human SK3 expressed in HEK293T cells assessed as ratio of amplitude of outward current blocked in presence and absence of compound at 1 nM and holding potential at 0 mV and ramp voltage from -100 to 100 mV by whole cell patch clamp method relative to control; type: cell-based
# Outline: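 Whole-cell patch clamp on HEK293T cells expressing recombinant human SK3, pCa 6. Ramp from −100 to 100 mV over 500 ms, holding at 0 mV; currents analysed at 0 mV. Peptide at 1 nM, then 100 nM apamin to block residual SKCa current. Inhibition = ratio of outward current amplitude blocked at 1 nM to amplitude without compound.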
# [6] = target: T1, Small conductance calcium-activated potassium channel protein 3; assay: Inhibition of recombinant human SK3 expressed in HEK293T cells assessed as reduction in channel current with holding potential 0 mV and ramp voltage from -100 to 100 mV by whole cell patch clamp method; type: cell-based, HEK-293T
# Outline: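 HEK293T stably expressing recombinant human SK3, whole-cell recording at pCa 6. Ramp −100 to 100 mV, 500 ms, from 0 mV holding; current at 0 mV taken as SKCa-only. Concentration–response curves fitted for EC50 (means ± SEM, n = 3–8).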
# [7] = target: T1, Small conductance calcium-activated potassium channel protein 3; assay: Inhibition of SK3-dependent cell migration in human MDA-MB-435 cells assessed as ratio of total cells migrating by matrigel invasion method relative to control; type: cell-based
# MDA-MB-435 [8] = assay: Inhibition of cell migration in human MDA-MB-435 cells expressing SK3 by matrigel invasion method relative to control
# MDA-MB-435 [9] = assay: Inhibition of cell migration in human MDA-MB-435 cells transfected with lentivrus-encoding shRNA against SK3 by matrigel invasion method relative to control; type: functional
# Outline: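 MDA-MB-435s cells lacking SK3 expression were exposed to peptides at 100 nM. Migration is given as migrating cells with peptide divided by migrating cells under control conditions (means ± SEM, N = 4, n = 12). Groups were compared by Kruskal–Wallis with post hoc tests.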
# Small conductance calcium-activated potassium channel protein 2 (Rattus norvegicus), sequence (P70604 whole entry): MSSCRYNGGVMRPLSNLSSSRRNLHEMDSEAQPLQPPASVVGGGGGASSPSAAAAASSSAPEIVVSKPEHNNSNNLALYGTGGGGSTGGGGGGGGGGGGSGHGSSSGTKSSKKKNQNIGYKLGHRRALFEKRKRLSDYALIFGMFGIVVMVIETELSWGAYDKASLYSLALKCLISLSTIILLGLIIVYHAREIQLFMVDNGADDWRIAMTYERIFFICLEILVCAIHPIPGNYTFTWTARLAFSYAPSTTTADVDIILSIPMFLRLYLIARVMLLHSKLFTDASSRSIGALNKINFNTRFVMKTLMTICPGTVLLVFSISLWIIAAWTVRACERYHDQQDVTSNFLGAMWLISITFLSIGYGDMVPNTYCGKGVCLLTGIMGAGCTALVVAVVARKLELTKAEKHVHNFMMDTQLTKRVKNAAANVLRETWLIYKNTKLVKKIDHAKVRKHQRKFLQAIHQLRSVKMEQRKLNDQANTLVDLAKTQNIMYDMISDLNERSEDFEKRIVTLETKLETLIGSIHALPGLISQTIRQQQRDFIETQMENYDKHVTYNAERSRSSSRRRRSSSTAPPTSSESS
# T1 sequence (Q9UGI6 whole entry): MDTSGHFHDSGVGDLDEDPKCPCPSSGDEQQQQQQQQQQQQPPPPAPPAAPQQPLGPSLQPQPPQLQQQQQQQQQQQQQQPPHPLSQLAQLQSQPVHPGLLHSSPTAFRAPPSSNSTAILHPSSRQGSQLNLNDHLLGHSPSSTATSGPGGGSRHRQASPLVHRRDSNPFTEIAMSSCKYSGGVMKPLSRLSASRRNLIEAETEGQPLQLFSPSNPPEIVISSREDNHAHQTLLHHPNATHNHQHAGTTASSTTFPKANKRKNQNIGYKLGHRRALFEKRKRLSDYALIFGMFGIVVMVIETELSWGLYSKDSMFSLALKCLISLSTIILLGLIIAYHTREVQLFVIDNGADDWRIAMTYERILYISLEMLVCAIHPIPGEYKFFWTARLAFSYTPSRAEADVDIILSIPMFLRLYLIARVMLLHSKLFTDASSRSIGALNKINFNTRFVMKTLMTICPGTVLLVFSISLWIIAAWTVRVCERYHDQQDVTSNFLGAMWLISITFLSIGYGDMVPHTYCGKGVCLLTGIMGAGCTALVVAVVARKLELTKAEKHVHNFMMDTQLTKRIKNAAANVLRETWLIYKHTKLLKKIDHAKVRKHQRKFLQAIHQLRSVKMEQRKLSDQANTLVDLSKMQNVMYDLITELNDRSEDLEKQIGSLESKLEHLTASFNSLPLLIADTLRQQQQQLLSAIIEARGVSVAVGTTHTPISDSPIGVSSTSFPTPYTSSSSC
# Small conductance calcium-activated potassium channel protein 2, sequence (P70604 whole entry): as the sequence (P70604 whole entry) above
EC50 [2] [nM],SMILES,EC50 [1] [nM],inhibition [3] [%],inhibition [4] [%],inhibition [5] [%],EC50 [6] [nM],further results
–,"CC[C@H](C)[C@@H]1NC(=O)[C@@H]2CSSC[C@H](NC(=O)[C@H](Cc3ccccc3)NC(=O)[C@H](C)N)C(=O)N[C@@H](CC(N)=O)C(=O)N[C@@H](CC(C)C)C(=O)N[C@@H](CCCNC(=N)N)C(=O)N[C@@H](CCCNC(=N)N)C(=O)N[C@H]3CSSC[C@H](NC(=O)[C@H](CCCCN)NC(=O)[C@H](CCC(=O)O)NC(=O)CNC1=O)C(=O)N[C@@H](CCC(=O)O)C(=O)N[C@H](C(=O)N[C@H](C(=O)N1CCC[C@H]1C(=O)N[C@@H](Cc1ccc(O)cc1)C(=O)O)C(C)C)CSSC[C@H](NC(=O)[C@H](CO)NC(=O)[C@H](CC(C)C)NC(=O)[C@H](CCC(=O)O)NC3=O)C(=O)N[C@@H](CCCNC(=N)N)C(=O)N[C@@H](CO)C(=O)N[C@@H](CC(C)C)C(=O)NCC(=O)N[C@@H](CC(C)C)C(=O)N[C@@H](CC(C)C)C(=O)NCC(=O)N[C@@H](CCCCN)C(=O)N2 (H-AFCNLRRCELSCRSLGLLGKCIGEKCECVPY-OH; disulfide 3-21, 8-26, 12-28)",–,40,> 85,73,0.38,inhibition ([7]; concentration not given here): 76.5%; inhibition (INH) (MDA-MB-435 [8]): 45.9%
–,"CC[C@H](C)[C@@H]1NC(=O)[C@@H]2CSSC[C@H](NC(=O)[C@H](Cc3ccccc3)NC(=O)[C@H](C)N)C(=O)N[C@@H](CC(N)=O)C(=O)N[C@@H](CC(C)C)C(=O)N[C@@H](CCCNC(=N)N)C(=O)N[C@@H](CCCNC(=N)N)C(=O)N[C@H]3CSSC[C@H](NC(=O)[C@H](CCC(=O)O)NC(=O)[C@H](CCC(=O)O)NC(=O)CNC1=O)C(=O)N[C@@H](CCCCN)C(=O)N[C@H](C(=O)N[C@H](C(=O)N1CCC[C@H]1C(=O)N[C@@H](Cc1ccc(O)cc1)C(=O)O)C(C)C)CSSC[C@H](NC(=O)[C@H](CO)NC(=O)[C@H](CC(C)C)NC(=O)[C@H](CCC(=O)O)NC3=O)C(=O)N[C@@H](CCCNC(=N)N)C(=O)N[C@@H](CO)C(=O)N[C@@H](CC(C)C)C(=O)NCC(=O)N[C@@H](CC(C)C)C(=O)N[C@@H](CC(C)C)C(=O)NCC(=O)N[C@@H](CCCCN)C(=O)N2 (H-AFCNLRRCELSCRSLGLLGKCIGEECKCVPY-OH; disulfide 3-21, 8-26, 12-28)",–,> 85,40,25,2.6,inhibition (MDA-MB-435 [9]): inactive; inhibition [7]: inactive
1.7,"CC[C@H](C)[C@@H]1NC(=O)[C@@H]2CSSC[C@H](NC(=O)[C@H](Cc3ccccc3)NC(=O)[C@H](C)N)C(=O)N[C@@H](CC(N)=O)C(=O)N[C@@H](CC(C)C)C(=O)N[C@@H](CCCNC(=N)N)C(=O)N[C@@H](CCCNC(=N)N)C(=O)N[C@H]3CSSC[C@H](NC(=O)[C@H](CCC(=O)O)NC(=O)[C@H](CCC(=O)O)NC(=O)CNC1=O)C(=O)N[C@@H](CCCCN)C(=O)N[C@H](C(=O)N[C@H](C(=O)N1CCC[C@H]1C(=O)N[C@@H](Cc1ccc(O)cc1)C(N)=O)C(C)C)CSSC[C@H](NC(=O)[C@H](CO)NC(=O)[C@H](CC(C)C)NC(=O)[C@H](CCC(=O)O)NC3=O)C(=O)N[C@@H](CCCNC(=N)N)C(=O)N[C@@H](CO)C(=O)N[C@@H](CC(C)C)C(=O)NCC(=O)N[C@@H](CC(C)C)C(=O)N[C@@H](CC(C)C)C(=O)NCC(=O)N[C@@H](CCCCN)C(=O)N2 (H-AFCNLRRCELSCRSLGLLGKCIGEECKCVPY-NH2; disulfide 3-21, 8-26, 12-28)",0.024,–,–,–,–,–
–,"CC[C@H](C)[C@@H]1NC(=O)[C@@H]2CSSC[C@H](NC(=O)[C@H](Cc3ccccc3)NC(=O)[C@H](C)N)C(=O)N[C@@H](CC(N)=O)C(=O)N[C@@H](CC(C)C)C(=O)N[C@@H](CCCNC(=N)N)C(=O)N[C@@H](CCCNC(=N)N)C(=O)N[C@H]3CSSC[C@H](NC(=O)[C@H](CCC(=O)O)NC(=O)[C@H](CCC(=O)O)NC(=O)CNC1=O)C(=O)N[C@@H](CCCCN)C(=O)N[C@H](C(=O)N[C@H](C(=O)N1CCC[C@H]1C(=O)N[C@@H](Cc1ccc(O)cc1)C(=O)O)C(C)C)CSSC[C@H](NC(=O)[C@H](CO)NC(=O)[C@H](CC(C)C)NC(=O)[C@H](CCC(=O)O)NC3=O)C(=O)N[C@@H](CCCNC(=N)N)C(=O)N[C@@H](CO)C(=O)N[C@@H](CC(C)C)C(=O)NCC(=O)N[C@@H](CC(C)C)C(=O)N[C@@H](CC(C)C)C(=O)NCC(=O)N[C@@H](CCC(=O)O)C(=O)N2 (H-AFCNLRRCELSCRSLGLLGECIGEECKCVPY-OH; disulfide 3-21, 8-26, 12-28)",–,> 85,< 39,–,–,–
3.8,"CC[C@H](C)[C@@H]1NC(=O)[C@@H]2CSSC[C@H](NC(=O)[C@@H](NC(=O)[C@H](C)N)C(C)C)C(=O)N[C@@H](CC(N)=O)C(=O)N[C@@H](CC(C)C)C(=O)N[C@@H](CCCCN)C(=O)N[C@@H](CCCNC(=N)N)C(=O)N[C@H]3CSSC[C@H](NC(=O)[C@H](CCCCN)NC(=O)[C@H](CC(=O)O)NC(=O)CNC1=O)C(=O)N[C@@H](CCC(=O)O)C(=O)N[C@H](C(=O)N[C@H](C(=O)N[C@@H](CCCCN)C(=O)N[C@@H](Cc1c[nH]cn1)C(N)=O)C(C)C)CSSC[C@H](NC(=O)[C@H](CO)NC(=O)[C@H](CC(C)C)NC(=O)[C@H](CCC(N)=O)NC3=O)C(=O)N[C@@H](CCCNC(=N)N)C(=O)N[C@@H](CO)C(=O)N[C@@H](CC(C)C)C(=O)NCC(=O)N[C@@H](CC(C)C)C(=O)N[C@@H](CC(C)C)C(=O)NCC(=O)N[C@@H](CCCCN)C(=O)N2 (H-AVCNLKRCQLSCRSLGLLGKCIGDKCECVKH-NH2; disulfide 3-21, 8-26, 12-28)",–,–,–,–,–,–

SMILES,EC50 [2] [nM],EC50 [1] [nM],inhibition [3] [%],inhibition [4] [%],inhibition [5] [%],EC50 [6] [nM],further results
"CC[C@H](C)[C@@H]1NC(=O)[C@@H]2CSSC[C@H](NC(=O)[C@H](Cc3ccccc3)NC(=O)[C@H](C)N)C(=O)N[C@@H](CC(N)=O)C(=O)N[C@@H](CC(C)C)C(=O)N[C@@H](CCCNC(=N)N)C(=O)N[C@@H](CCSC)C(=O)N[C@H]3CSSC[C@H](NC(=O)[C@H](CCCCN)NC(=O)[C@H](CC(=O)O)NC(=O)CNC1=O)C(=O)N[C@@H](CCC(=O)O)C(=O)N[C@H](C(=O)N[C@H](C(=O)N[C@@H](CCCCN)C(=O)N[C@@H](Cc1c[nH]cn1)C(=O)O)C(C)C)CSSC[C@H](NC(=O)[C@H](CO)NC(=O)[C@H](CC(C)C)NC(=O)[C@H](CCC(N)=O)NC3=O)C(=O)N[C@@H](CCCNC(=N)N)C(=O)N[C@@H](CO)C(=O)N[C@@H](CC(C)C)C(=O)NCC(=O)N[C@@H](CC(C)C)C(=O)N[C@@H](CC(C)C)C(=O)NCC(=O)N[C@@H](CCCCN)C(=O)N2 (H-AFCNLRMCQLSCRSLGLLGKCIGDKCECVKH-OH; disulfide 3-21, 8-26, 12-28)",1.1,0.29,–,–,–,–,–
